# CXCR6 inh: blocks human CXCR6 beta-arrestin recruitment; inhibition, % at 20 µM; O00574; CHO-K1 PathHunter CXCR6 beta-arrestin, luminescence; AID 602244; actives 0.36% (n = 360,000); in the data active = inhibition above about 34%, passing the limit was not always enough;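 also: antagonist mode with CXCL16 agonist at 10 nM final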
# APJ agonist: APJ receptor agonism; AID 2520; actives 0.11% (n = 330,000); CHO-K1 APJ PathHunter beta-arrestin, luminescence; 0% DMSO wells, 100% apelin; activation, % at 20 µM; P35414;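 active = activation more than six SD over the plate average, tested at 20 µM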
#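 Test system: CHO-K1 APJ beta-arrestin complementation cell line | Compound: Single test compound dose, 20 µM final, 1% DMSO | Incubation: Compound 90 min 25 °C, reagent 1 h | Measured by: beta-gal luminescence | Read-out basis: APJ–arrestin association signal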
# APJ antagonist: APJ receptor antagonism; inhibition, % at 20 µM; CHO-K1 APJ beta-arrestin complementation, luminescence; actives 0.32% (n = 330,000); AID 2521;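 active = inhibition above about 40% at 20 µM, limit read from the data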;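 also: cells challenged with 10 nM apelin-13 agonist together with compound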
# CCR6 antag: CCR6 (human) receptor antagonism. P51684. CHO-K1 CCR6 PathHunter beta-arrestin, luminescence, CCL20-stimulated. inhibition, % at 20 µM. actives 0.49% (n = 340,000);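 active = compounds whose inhibition of the agonist-driven luminescence signal at 20 µM reaches about 50%, limit read from the data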;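 also: cells stimulated with CCL20 at 14 nM final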
# EBI2 antag: antagonists of human EBI2 receptor. EBI2 beta-arrestin recruitment, luminescence, 7a,25-OHC stimulated. inhibition, % at 5 µM. AID 651636. actives 0.81% (n = 360,000); in the data active = inhibition above about 38%;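 also: enzyme fragment complementation signal reports receptor beta-arrestin coupling in cells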
# Target sequence (P32249 whole entry, looked up, the tested form may be a part): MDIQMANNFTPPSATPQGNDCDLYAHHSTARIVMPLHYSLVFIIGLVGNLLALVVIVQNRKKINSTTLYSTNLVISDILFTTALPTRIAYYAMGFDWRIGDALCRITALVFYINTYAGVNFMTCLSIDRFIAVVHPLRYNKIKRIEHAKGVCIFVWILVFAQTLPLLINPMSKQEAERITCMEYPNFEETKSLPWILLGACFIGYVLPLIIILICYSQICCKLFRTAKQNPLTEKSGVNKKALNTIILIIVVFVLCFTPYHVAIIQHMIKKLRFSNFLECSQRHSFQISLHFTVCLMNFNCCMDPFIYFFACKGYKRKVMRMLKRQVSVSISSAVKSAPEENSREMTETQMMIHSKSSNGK
# Numbers stand for hits; . = inactive; / = no result shown; ! = not confirmed by another sample. Rows were chosen to be rich in hits. Some 1.5% of all compounds tested hit in one or more screens of this group.
SMILES,CXCR6 inh,APJ agonist,APJ antagonist,CCR6 antag,EBI2 antag
O=C(Nc1ccc(Cl)cc1Cl)c1cccc(N2C(=O)C=CC2=O)c1,105,.,.,.,.
OC(CNCCc1ccc(C(F)(F)F)cc1)COC(c1ccccc1)c1ccccc1 (centres undefined),.,.,.,60.0,.
Cc1cc(NCc2ccccn2)n2ncc(-c3ccc(Cl)cc3)c2n1,.,.,.,.,.
CCC(C)C1=CC(=Nc2c(C)n(C)n(-c3ccccc3)c2=O)C=C(C(C)CC)C1=O (centres undefined),.,.,.,51,.
COc1cc(/C=C2\CC/C(=C\c3cc(OC)c(O)c(OC)c3)C2=O)cc(OC)c1O,42,.,.,55,.
CC1=CC(=Nc2c(C)n(C)n(-c3ccccc3)c2=O)C=C(C)C1=O,.,.,.,.,.
Cn1c(=O)c2c(ncn2Cc2nnc(N)s2)n(C)c1=O,.,.,.,.,.
N#C/C(=C\c1ccc(-c2ccc([N+](=O)[O-])cc2)o1)C(=O)Nc1nc(-c2cccs2)cs1,.,.,.,58,.
COC(=O)C1=C(C(=O)OC)C2C=CC1C1C(OC(C)=O)C(OC(C)=O)C21 (centres undefined),.,/,/,/,.
O=C(Oc1ccc(C(=S)N2CCOCC2)cc1Br)c1cc(Cl)ccc1Cl,.,.,.,.,54
CN1/C(=C\C(=O)c2cccnc2)C(C)(C)c2ccccc21,.,.,.,.,.
CCCCCCCCCCCCCCCCn1cc[n+](C)c1,.,.,.,56.6!,.
CCN(CC)c1ccc(/C=C(\C#N)C(N)=S)cc1,.,.,.,51.7,.
COC(=O)C1=C(C(=O)OC)SC(=C2C(=S)C(C)(C)N(C(=O)CC(C)C)c3ccccc32)S1,.,.,.,.,56
CCCc1nn2c(=O)cc(CSCC(=O)Nc3ccccc3OC)nc2s1,.,.,.,.,.
CCOc1cc(/C=C2\C(=O)ON=C2C)ccc1OCc1ccccc1,.,9.7,.,.,.
CCOc1cc(N2CCOCC2)c(OCC)cc1NC(=O)CSc1ncn[nH]1,.,.,.,.,.
O=C1N(Cc2cccnc2)C[C@@H]2C[C@@H](c3cccc(Oc4ccccc4)c3)N3CCC[C@@]123,.,.,.,.,.
O=[N+]([O-])c1ccc(Sc2cccc[n+]2[O-])c2nonc12,109.5,/,/,115.3,58.1
Cc1ccc(NC(=O)Cc2nc(CN(C)CC(=O)Nc3ccc(C)cc3)cs2)cc1,.,.,.,.,.
CCCc1cc(NC(=O)CCl)n(-c2ccccc2)n1,.,.,.,.,.
O=C(OCn1ncc(Cl)c(Cl)c1=O)c1ccccc1Cl,.,/,/,.,51
O=C(CCn1cnc2ccccc2c1=O)Nc1nc(-c2ccc(Br)cc2)cs1,.,23,.,.,.
CC1(C)C2CC[C@]3(C)C(CC=C4[C@@H]5C[C@@](C)(CO)[C@@H]6C[C@@]5(CC[C@]43C)C(=O)O6)[C@@]2(C)CC[C@@H]1O (some centres undefined),/,.,.,56.1,/
O=C(/C=C/c1ccc2c(c1)OCO2)N1CCCCC1,.,.,.,.,.
SMILES,CXCR6 inh,APJ agonist,APJ antagonist,CCR6 antag,EBI2 antag
NS(=O)(=O)c1ccc(CCNC(=O)C2CCN(S(=O)(=O)c3ccc(Br)s3)CC2)cc1,.,.,.,.,.
COc1cc(/C=C/C(=O)/C=C(O)/C=C/c2ccc(O)c(OC)c2)ccc1O,.,.,.,54,.
CCOC(=O)C1CCN(C2CCN(C(=O)c3oc4c(F)cccc4c3C)CC2)CC1,.,.,.,.,.
O=C(c1cc2c(s1)-c1ccccc1OC2)N1CCCC1,.,.,.,.,.
COc1cc(CN2C(=O)C(C)ON=C2c2ccccc2F)cc(OC)c1 (centres undefined),.,/,/,/,.
O=C(NN1CCCCCC1)c1ccccc1F,.,/,/,.,.
CC(C)(C)c1ccc(OCC(=O)NCC(c2cccs2)N2CCOCC2)cc1 (centres undefined),.,.,.,.,.
